Measurements from ChEMBL document CHEMBL3576810, “Pentacyclic antibiotics from a tidal mud flat-derived actinomycete” (J Nat Prod, 2015).
≈ marks a conversion by molar mass, not a printed value. Calls of active or inactive are those of the source. The calls are words filed in the database; no cut-off is given here.

Columns and labels:
[1] = tested on: Salmonella enterica; assay: Antibacterial activity against Salmonella enterica ATCC 14028 incubated for 12 hrs at 37 degC; type: functional; settings: ATCC 14028, 12 h
How it was run: (§1)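 Bacteria grown overnight in LB broth at 37 °C, centrifuged and washed twice in sterile water. DMSO compound stocks serially 2-fold diluted in Plate Count Broth over 50 to 0.8 μg/mL. Inoculum 5 × 10^5 cfu/mL final, 12 h at 37 °C. MIC taken as lowest concentration with no visible growth. Ampicillin reference.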

[2] = tested on: Kocuria rhizophila; assay: Antibacterial activity against Kocuria rhizophila NBRC 12708 incubated for 12 hrs at 37 degC; type: functional; settings: NBRC 12708, 12 h; how it was run: as §1
[3] = tested on: HCT-116; assay: Cytotoxicity against human HCT116 cells after 72 hrs by sulforhodamine B assay; type: functional, cell-based; settings: HCT-116, 72 h
How it was run: (§2)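 Cells seeded at 3 × 10^4 cells/mL and exposed to a range of compound concentrations at 37 °C, 5% CO2, for 72 h. Fixed with 10% TCA for 1 h, stained with 0.4% SRB in 1% acetic acid, dye dissolved in 10 mM Tris pH 10.0. Survival expressed relative to solvent control; IC50 by nonlinear regression. Etoposide positive control.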

[4] = tested on: Proteus hauseri; assay: Antibacterial activity against Proteus hauseri NBRC 3851 incubated for 12 hrs at 37 degC; type: functional; settings: NBRC 3851, 12 h; how it was run: as §1
[5] = Inhibition of Staphylococcus aureus ATCC 6538p sortase A delta24 mutant using H2N-Abz-LPXTG-Dap(Dnp)-NH2 fluorescent substrate incubated for 1 hr by fluorescence based assay
How it was run: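 Recombinant SrtAΔ24 (24 μg), srtA gene from S. aureus ATCC 6538p. Buffer 50 mM Tris-HCl, 150 mM NaCl, pH 7.5, 5 mM CaCl2, with 1 μg Abz-LPXTG-Dap(Dnp) peptide, 1 mM pentaglycine and compound at several concentrations (0.5% DMSO final). 1 h at 37 °C. Fluorescence read at excitation 317 nm, emission 420 nm. p-Hydroxymercuribenzoic acid positive control.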

[6] = Cytotoxicity against human SKHEP1 cells after 72 hrs by sulforhodamine B assay; type: functional, cell-based; settings: SK-HEP1, 72 h; how it was run: as §2
[7] = tested on: Aspergillus fumigatus; assay: Antifungal activity against Aspergillus fumigatus HIC 6094; type: functional
How it was run: (§3)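 Fungi grown on potato dextrose agar for 2 weeks at 28 °C. Spores harvested, washed twice and suspended at 5 × 10^5 spores/mL, then diluted into potato dextrose broth (5 × 10^4 cells/mL) with test compound in DMSO (0.5% final). DMSO solvent control; amphotericin B positive control.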

[8] = tested on: K562; assay: Cytotoxicity against human K562 cells after 72 hrs by sulforhodamine B assay; type: functional, cell-based; settings: K562, 72 h; how it was run: as §2
[9] = Cytotoxicity against human SNU638 cells after 72 hrs by sulforhodamine B assay; type: functional, cell-based; settings: SNU-638, 72 h; how it was run: as §2
[10] = tested on: Staphylococcus aureus; assay: Antibacterial activity against Staphylococcus aureus ATCC 25923 incubated for 12 hrs at 37 degC; type: functional; settings: ATCC 25923, 12 h; how it was run: as §1
[11] = tested on: A549; assay: Cytotoxicity against human A549 cells after 72 hrs by sulforhodamine B assay; type: functional, cell-based; settings: A549, 72 h; how it was run: as §2
[12] = tested on: Bacillus subtilis; assay: Antibacterial activity against Bacillus subtilis ATCC 6633 incubated for 12 hrs at 37 degC; type: functional; settings: ATCC 6633, 12 h; how it was run: as §1
[13] = tested on: MDA-MB-231; assay: Cytotoxicity against human MDA-MB-231 cells after 72 hrs by sulforhodamine B assay; type: functional, cell-based; settings: MDA-MB-231, 72 h; how it was run: as §2
[14] = tested on: Candida albicans; assay: Antifungal activity against Candida albicans ATCC 10231; type: functional
How it was run: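 C. albicans grown in YPD medium for 48 h at 28 °C, centrifuged and washed twice with sterile water. Cells (5 × 10^4 cells/mL) in potato dextrose broth with test compound in DMSO (0.5% final). DMSO solvent control; amphotericin B positive control.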

[15] = tested on: Trichophyton rubrum; assay: Antifungal activity against Trichophyton rubrum NBRC 9185; type: functional, organism-based; how it was run: as §3
[16] = tested on: Trichophyton mentagrophytes; assay: Antifungal activity against Trichophyton mentagrophytes IFM 40996; type: functional, organism-based; how it was run: as §3

Compound | MIC [1] | MIC [2] | IC50 [3] [nM] | MIC [4] | IC50 [5] [nM] | IC50 [6] [nM] | MIC [7] | IC50 [8] [nM] | IC50 [9] [nM] | MIC [10] | IC50 [11] [nM] | MIC [12] | IC50 [13] [nM] | MIC [14] | MIC [15] | MIC [16]
COc1ccc2oc3c(O)c4c(c(O)c3c(=O)c2c1O)-c1c(cc(CC(C)=O)c(C(=O)N[C@@](C)(CO)C(=O)O)c1O)CC4 | 0.7 µM | 10.5 µM | 900 | 21.1 µM | 43200 | 1900 | 84.3 µM (≈ 50 µg/mL) | > 100000 | 800 | 10.5 µM | 1700 | 0.7 µM | 1200 | 21.1 µM (≈ 12.5 µg/mL) |  | 
CC1(C)S[C@@H]2[C@H](NC(=O)[C@H](N)c3ccccc3)C(=O)N2[C@H]1C(=O)O [AMPICILLIN] | 4.5 µM | 0.6 µM |  | < 0.6 µM |  |  |  |  |  | 4.5 µM |  | 1.1 µM |  |  |  | 
CC(=O)Cc1cc(O)c2c(c1)CCc1c-2cc2c(c1O)C(=O)c1c(O)cc(O)cc1C2=O | > 100 µg/mL | > 100 µg/mL | > 100000 | > 100 µg/mL |  | > 100000 | inactive | 18300 | > 100000 | > 100 µg/mL | > 100000 | > 100 µg/mL | > 100000 | inactive | inactive | inactive
COc1cc([C@@H]2c3cc4c(cc3[C@@H](O[C@@H]3O[C@@H]5CO[C@@H](C)O[C@H]5[C@H](O)[C@H]3O)[C@H]3COC(=O)[C@H]23)OCO4)cc(OC)c1O [ETOPOSIDE] |  |  | 1900 |  |  | 1100 |  | 3100 | 500 |  | 800 |  | 10600 |  |  | 
Para-Hydroxymercuribenzoic acid |  |  |  |  | 104000 |  |  |  |  |  |  |  |  |  |  | 
